# Assay results as given in PubChem BioAssay AID743238 (Broad Institute, 2013).
# Out of some 360,000 compounds screened, about 200 (0.056%) were called active. Only a selection was taken, and actives are over-represented in it overall. Unmarked numbers belong to inactive results.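 Rule for the calls: active = mean normalized replicate activation at least 10% and every replicate at or above 10%; inconclusive = only one of the two criteria met; inactive = mean below 10% and not all replicates reach 10%.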
# Assay: activators of inactive X chromosome reactivation, primary screen, imaging, XiGFP fibroblasts, GFP high-content imaging, set 2 (AID 743238);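 note: 0% = median of on-plate neutral control wells and 100% = ellipticine 6 µM median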
# Conditions: XiGFP mouse fibroblasts, % GFP-positive cells imaging, 3 d; at 7.58 µM; active compounds read high; cells co-treated with 5-aza-dC sensitizer; scaled so ellipticine positive control = 100%
# Procedure, shortened: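 System: 68-5-11 XiGFP fibroblast line | Buffer or medium: DMEM containing 5-aza-dC | Compound: Single point | Times: Compounds 3 days, fix/stain 15 min at room temperature | Benchmarks: Positive control ellipticine, 6 µM final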
row,SMILES,activation
1,Cc1ccccc1S(=O)(=O)N1C[C@H](O)COC[C@H]2O[C@H](CC(=O)N3CCCCC3)CC[C@@H]21,0.037%
2,CCCC#Cc1cnc2c(c1)C(=O)N([C@H](C)CO)C[C@H](C)[C@@H](CN(C)C(=O)c1cccnc1)O2,-0.912%
3,C[C@H](O)C#Cc1cnc2c(c1)C(=O)N([C@@H](C)CO)C[C@H](C)[C@@H](CN(C)C(=O)c1ccccc1)O2,-0.975%
4,COc1ccc(N2C(=O)C3CCCN3C2c2cccs2)cc1 (stereo not drawn),-0.124%
5,O=C1C(Cl)=C(Oc2ccccc2)C(=O)c2ccccc21,19.2% (active)
6,Cc1ccc(S(=O)(=O)N(C)C[C@@H]2Oc3c(NC(=O)Nc4c(C)noc4C)cccc3C(=O)N([C@@H](C)CO)C[C@@H]2C)cc1,-0.145%
7,COc1ccc(NC(=O)Nc2ccc3c(c2)CC(=O)N([C@@H](C)CO)C[C@@H](C)[C@H](CN(C)C(=O)NC2CCCCC2)O3)cc1,-0.248%
8,CCC(=O)Nc1ccc2c(c1)C(=O)N(C)C[C@@H](OC)[C@@H](C)CN(C(=O)CN(C)C)[C@@H](C)CO2,0.206%
9,CC(=O)N(C)C[C@H]1Oc2ncc(C#Cc3ccc(F)cc3)cc2C(=O)N([C@H](C)CO)C[C@@H]1C,-1.15%
10,CCCC#Cc1ccc([C@H]2[C@H]3CN(C(=O)c4cccnc4)CC(=O)N3[C@H]2CO)cc1,-0.0225%
11,O=C(C1CCCC1)N1CC(=O)N2[C@@H](CO)[C@@H](c3ccc(-c4cccnc4)cc3)[C@@H]2C1,0.207%
12,O=C(C[C@@H]1C[C@H]2c3cc(NC(=O)NC4CCCC4)ccc3O[C@H]2[C@H](CO)O1)NCc1cc(F)ccc1F,0.0125%
13,CCCNC(=O)NC[C@H]1[C@H](c2ccc(C3=CCCCC3)cc2)[C@H](CO)N1C(C)=O,-0.0205%
14,COc1ccc(S(=O)(=O)N(C)C[C@@H]2Oc3ccc(NC(=O)CCN4CCOCC4)cc3CC(=O)N([C@@H](C)CO)C[C@@H]2C)cc1,-1.18%
15,C[C@H](CO)N1C[C@H](C)[C@H](CN(C)Cc2ccncc2)Oc2ccc(NS(=O)(=O)c3cn(C)cn3)cc2C1=O,-0.119%
16,CNc1cncc(-c2cccc(C(=O)N3CCOCC3)c2)n1,0.023%
17,C[C@@H]1CCCCO[C@H](CN(C)S(C)(=O)=O)[C@@H](C)CN([C@@H](C)CO)C(=O)c2cc(NC(=O)CCC(F)(F)F)ccc2O1,0.0715%
18,Cc1noc(C)c1NC(=O)N[C@@H]1C=C[C@@H](CC(=O)Nc2ccccc2)O[C@H]1CO,0.193%
19,C[C@@H]1CN([C@H](C)CO)C(=O)c2cccc(NS(=O)(=O)c3ccc(Cl)cc3)c2O[C@@H]1CN(C)CC1CC1,0.281%
20,CCCN(C)C[C@@H]1Oc2ncc(C#Cc3ccccc3)cc2C(=O)N([C@H](C)CO)C[C@@H]1C,-0.009%
21,CCc1nc2ccc(C(=O)N3CCN(c4cccc(Cl)c4)CC3)cc2nc1CC,0.143%

row,SMILES,activation
1,C[C@@H]1CN([C@H](C)CO)C(=O)c2cc(-c3ccccc3F)cnc2O[C@H]1CN(C)C(=O)CN(C)C,3.17%
2,C[C@H]1CN([C@@H](C)CO)C(=O)CCCn2cc(nn2)CO[C@H]1CN(C)C(=O)Nc1ccc(F)cc1,-0.396%
3,Cc1ccc(S(=O)(=O)Nc2ccc3c(c2)C(=O)N(C)[C@@H]2CC[C@@H](CC(=O)O)O[C@H]2CO3)cc1,0.151%
4,C[C@@H]1CCCCO[C@@H](CN(C)Cc2ccc(C(=O)Nc3ccccc3N)cc2)[C@H](C)CN([C@H](C)CO)C(=O)c2cc(N(C)C)ccc2O1,2.13%
5,CCCNC(=O)N1CC(=O)N2[C@H](C1)[C@@H](c1ccc(C#Cc3ccccc3)cc1)[C@@H]2CO,-0.0025%
6,O=C(NCCc1c[nH]c2ccccc12)c1cc2ccccc2oc1=O,-0.0325%
7,OC[C@H]1[C@@H](c2ccc(C#Cc3ccccc3F)cc2)[C@H]2CN(CC3CCOCC3)CCCCN21,-0.0285%
8,CC[C@@H]1CC=CC[C@H](C)Oc2ccccc2C(=O)N(C)[C@H](Cc2ccccc2)C(=O)N1 (mixture of isomers),0.007%
9,CCN(CC)c1ccc([N+](=O)[O-])cc1C(=O)O,-0.147%
10,COc1ccc(N2C(=O)C3CCCN3C2c2cccc(OC)c2)cc1 (stereo not drawn),12.3% (active)
11,Cc1cccc2cc3c(N)c(C(=O)N4CCCc5ccccc54)sc3nc12,39.9% (active)
12,O=C(Nc1cc(F)ccc1F)N[C@H]1CC[C@H](CCn2cc(C3CCCC3)nn2)O[C@@H]1CO,0.418%
13,COc1cccc(-c2cnc3c(c2)C(=O)N([C@H](C)CO)C[C@H](C)[C@H](CN(C)Cc2ccncc2)O3)c1,0.983%
14,C#Cc1cc(N2CCN(C(=O)c3ccoc3)CC2)n2nc(-c3cccc(Cl)c3)cc2n1,34% (active)
15,COc1ccc(NC(=O)Nc2ccc3c(c2)C(=O)N([C@@H](C)CO)C[C@@H](C)[C@@H](CN(C)C(=O)CCCN(C)C)OCCCC[C@@H](C)O3)cc1,0.0725%
16,CCS(=O)(=O)N1[C@H](CO)[C@@H](c2ccccc2)C12CN(C(=O)c1ccccc1F)C2,0.139%
17,O=C(c1ccncc1)N1CC(=O)N2[C@H](C1)[C@@H](c1ccc(C#CCC3CCCC3)cc1)[C@@H]2CO,0.192%
18,O=C(N[C@@H]1CC[C@H](CCn2cc(C3CC3)nn2)O[C@H]1CO)c1cccnc1,-0.107%
19,CS(=O)(=O)N1[C@H](C#N)[C@H](c2ccccc2-c2ccc(F)cc2)[C@@H]1CO,0.0935%
20,O=C(NCc1ccc(F)cc1)[C@@H]1[C@@H](CO)[C@@H]2Cn3c(cccc3=O)[C@@H]2N1C(=O)c1cccnc1,0.173%
21,CO[C@H]1CN(C)C(=O)c2ccc(NC(=O)C3CCC3)cc2OC[C@H](C)NC[C@@H]1C,0.146%

row,SMILES,activation
1,COc1cccc(CNC(=O)C[C@@H]2CC[C@H]3[C@@H](COc4ccc(NC(=O)c5cccs5)cc4C(=O)N3C)O2)c1,-0.028%
2,C[C@H](O)C#Cc1ccc2c(c1)O[C@H](CN(C)Cc1ccccn1)[C@@H](C)CN([C@@H](C)CO)S2(=O)=O,-0.095%
3,C[C@H]1CN([C@@H](C)CO)C(=O)c2cc(-c3ccccc3)cnc2O[C@H]1CN(C)C(=O)C1CCOCC1,-0.251%
4,O=C(C[C@@H]1C[C@H]2c3cc(NC(=O)Nc4ccccc4F)ccc3O[C@H]2[C@@H](CO)O1)NC1CCCCC1,-0.047%
5,CN1CCN(C(=O)C[C@H]2CC[C@H]3[C@@H](COC[C@H](O)CN3CC3CCCC3)O2)CC1,0.0235%
6,C[C@@H]1CCCCO[C@H](CN(C)Cc2ccncc2)[C@@H](C)CN([C@H](C)CO)C(=O)c2cc(NS(C)(=O)=O)ccc2O1,-0.0215%
7,COCC(=O)Nc1ccc2c(c1)C(=O)N(C)[C@@H]1CC[C@H](CC(=O)NCC3CC3)O[C@H]1CO2,0.286%
8,Cc1noc(C)c1NC(=O)Nc1ccc2c(c1)C(=O)N([C@H](C)CO)C[C@H](C)[C@H](CN(C)S(=O)(=O)c1cccs1)O2,0.0715%
9,CN(C)CC(=O)N[C@@H]1CC[C@H](CC(=O)O)O[C@H]1CO,-0.0755%
10,C[C@@H]1CCCCO[C@@H](CN(C)C(=O)CCCN(C)C)[C@@H](C)CN([C@H](C)CO)C(=O)c2cc(NC(=O)Nc3ccc(F)cc3)ccc2O1,0.229%
11,O=C(NC1CCCC1)N1CC(=O)N2[C@H](C1)[C@H](c1ccc(/C=C/c3ccccc3)cc1)[C@@H]2CO,0.335%
12,O=C(C[C@@H]1CC[C@H]2[C@@H](COC[C@@H](O)CN2CC2CC2)O1)NCc1ccc(Cl)cc1,0.122%
13,CO[C@@H]1CN(C)C(=O)c2cc(NC(=O)NC3CCCC3)ccc2OC[C@H](C)NC[C@H]1C,0.41%
14,C[C@H]1CN([C@@H](C)CO)C(=O)Cc2cc(NC(=O)Cc3ccccc3)ccc2O[C@@H]1CN(C)S(=O)(=O)c1ccc(Cl)cc1,-1.34%
15,C[C@H]1CCCCO[C@H](CN(C)C(=O)Nc2ccc(F)cc2)[C@@H](C)CN([C@@H](C)CO)C(=O)c2cc(NC(=O)CCC(F)(F)F)ccc2O1,-0.105%
16,CCS(=O)(=O)N1CC(=O)N2[C@H](C1)[C@@H](c1ccc(C#Cc3ccc(F)cc3)cc1)[C@@H]2CO,0.458%
17,O=C(C[C@@H]1C=C[C@H](NC(=O)Nc2ccccc2F)[C@H](CO)O1)NCc1ccc(F)cc1,0.215%
18,C[C@H]1CN([C@@H](C)CO)C(=O)c2c(c3ccccc3n2C)-c2ccccc2CO[C@H]1CN(C)S(=O)(=O)c1ccc(C#N)cc1,-1.22%
19,C/C=C/c1ccc2c(c1)O[C@H](CN(C)C(=O)Cc1cccnc1)[C@@H](C)CN([C@H](C)CO)S2(=O)=O,0.77%
20,Cc1ccccc1-c1ccc([C@H]2[C@@H](CO)N3C(=O)CN(C(=O)c4ccncc4)C[C@@H]23)cc1,-0.015%
